{"source": "ChEMBL document CHEMBL1275447", "about": "(Antimicrob Agents Chemother, 2008)", "key": {"Pseudomonas aeruginosa [1]": {"test_system": "Pseudomonas aeruginosa", "assay": "Antibacterial activity against Pseudomonas aeruginosa isolate 993 by microdilution method", "type": "functional"}, "Pseudomonas aeruginosa [2]": {"test_system": "Pseudomonas aeruginosa", "assay": "Antibacterial activity against Pseudomonas aeruginosa isolate 1055 by microdilution method", "type": "functional"}, "Pseudomonas aeruginosa [3]": {"test_system": "Pseudomonas aeruginosa", "assay": "Antibacterial activity against Pseudomonas aeruginosa isolate 1050 by microdilution method", "type": "functional", "outline": "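CLSI broth microdilution in cation-adjusted Mueller-Hinton broth (20–25 mg/liter Ca, 10–12.5 mg/liter Mg). Standard inoculum 10⁵ CFU/ml, incubated in ambient air. Clinical hospital isolates.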"}, "[4]": {"assay": "fT>MIC in human infected with Pseudomonas aeruginosa isolate 993 at 500 mg administered as 1 hr infusion", "type": "functional"}, "[5]": {"assay": "fT>MIC in human infected with Pseudomonas aeruginosa isolate 935 at 500 mg administered as 1 hr infusion", "type": "functional"}, "[6]": {"assay": "fT>MIC in human infected with Pseudomonas aeruginosa isolate 927 at 500 mg administered as 1 hr infusion", "type": "functional"}, "[7]": {"assay": "fT>MIC in human infected with Pseudomonas aeruginosa isolate 968 at 500 mg administered as 1 hr infusion", "type": "functional"}, "[8]": {"assay": "fT>MIC in human infected with Pseudomonas aeruginosa isolate 993 at 500 mg administered as 4 hr infusion", "type": "functional"}, "[9]": {"assay": "fT>MIC in human infected with Pseudomonas aeruginosa isolate 1029 at 500 mg administered as 4 hr infusion", "type": "functional"}, "[10]": {"assay": "fT>MIC in human infected with Pseudomonas aeruginosa isolate 869 at 500 mg administered as 4 hr infusion", "type": "functional"}, "[11]": {"assay": "fT>MIC in human infected with Pseudomonas aeruginosa isolate 935 at 500 mg administered as 4 hr infusion", "type": "functional"}, "[12]": {"assay": "fT>MIC in human infected with Pseudomonas aeruginosa isolate 1005 at 500 mg administered as 4 hr infusion", "type": "functional"}, "[13]": {"assay": "fT>MIC in human infected with Pseudomonas aeruginosa isolate 1082 at 500 mg administered as 4 hr infusion", "type": "functional"}, "[14]": {"assay": "fT>MIC in human infected with Pseudomonas aeruginosa isolate 979 at 500 mg administered as 4 hr infusion", "type": "functional"}, "[15]": {"assay": "fT>MIC in human infected with Pseudomonas aeruginosa isolate 936 at 500 mg administered as 4 hr infusion", "type": "functional"}, "[16]": {"assay": "fT>MIC in human infected with Pseudomonas aeruginosa isolate 988 at 500 mg administered as 4 hr infusion", "type": "functional"}, "[17]": {"assay": "fT>MIC in human infected with Pseudomonas aeruginosa isolate 927 at 500 mg administered as 4 hr infusion", "type": "functional"}, "[18]": {"assay": "fT>MIC in neutropenic mouse infected with Pseudomonas aeruginosa isolate 935 at 500 mg administered as 1 hr infusion", "type": "functional", "outline": "(§1)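 Free-drug time above MIC simulated from one-compartment mouse serum PK (25.2% protein binding). The mice were cyclophosphamide-neutropenic and uranyl nitrate-renally impaired. Regimen was subcutaneous 10, 15, 2.5, 1.25, 0.5, 0.25 mg/kg at 0, 0.5, 2.5, 4, 5.5, 7 h, repeated every 8 h over 24 h.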"}, "[19]": {"assay": "fT>MIC in neutropenic mouse infected with Pseudomonas aeruginosa isolate 1082 at 500 mg administered as 1 hr infusion", "type": "functional", "outline": "as §1"}, "[20]": {"assay": "fT>MIC in neutropenic mouse infected with Pseudomonas aeruginosa isolate 979 at 500 mg administered as 1 hr infusion", "type": "functional", "outline": "as §1"}, "[21]": {"assay": "fT>MIC in neutropenic mouse infected with Pseudomonas aeruginosa isolate 944 at 500 mg administered as 1 hr infusion", "type": "functional", "outline": "as §1"}, "[22]": {"assay": "fT>MIC in neutropenic mouse infected with Pseudomonas aeruginosa isolate 993 at 500 mg administered as 4 hr infusion", "type": "functional", "outline": "(§2)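 Mouse fT>MIC was modelled with first-order one-compartment serum PK and 25.2% binding. Mice were neutropenic (cyclophosphamide) with uranyl nitrate renal impairment. Subcutaneous doses were 5.5, 2.25, 4.5, 4.5, 4.5, 4.5, 0.75, 0.375 mg/kg at 0, 0.5, 1.5, 2.5, 3.5, 4.5, 6, 7.5 h per 8-h interval over 24 h.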"}, "[23]": {"assay": "fT>MIC in neutropenic mouse infected with Pseudomonas aeruginosa isolate 869 at 500 mg administered as 4 hr infusion", "type": "functional", "outline": "as §2"}, "[24]": {"assay": "fT>MIC in neutropenic mouse infected with Pseudomonas aeruginosa isolate 886 at 500 mg administered as 4 hr infusion", "type": "functional", "outline": "as §2"}, "[25]": {"assay": "fT>MIC in neutropenic mouse infected with Pseudomonas aeruginosa isolate 1055 at 500 mg administered as 4 hr infusion", "type": "functional", "outline": "as §2"}, "[26]": {"assay": "fT>MIC in neutropenic mouse infected with Pseudomonas aeruginosa isolate 1082 at 500 mg administered as 4 hr infusion", "type": "functional", "outline": "as §2"}, "[27]": {"assay": "fT>MIC in neutropenic mouse infected with Pseudomonas aeruginosa isolate 906 at 500 mg administered as 4 hr infusion", "type": "functional", "outline": "as §2"}, "[28]": {"assay": "fT>MIC in neutropenic mouse infected with Pseudomonas aeruginosa isolate 944 at 500 mg administered as 4 hr infusion", "type": "functional", "outline": "as §2"}, "[29]": {"assay": "fT>MIC in neutropenic mouse infected with Pseudomonas aeruginosa isolate 1050 at 500 mg administered as 4 hr infusion", "type": "functional", "outline": "as §2"}, "[30]": {"assay": "fT>MIC in neutropenic mouse infected with Pseudomonas aeruginosa isolate 988 at 500 mg administered as 4 hr infusion", "type": "functional", "outline": "as §2"}, "[31]": {"assay": "fT>MIC in neutropenic mouse infected with Pseudomonas aeruginosa isolate 927 at 500 mg administered as 4 hr infusion", "type": "functional", "outline": "as §2"}, "[32]": {"assay": "Tmax in Pseudomonas aeruginosa ATCC 27853 infected neutropenic ICR mouse at 150 mg/kg, sc administered as single dose 2 hrs postinfection by HPLC", "type": "ADME, organism-based", "parameters": "dose 150 mg/kg, route subcutaneous", "details": "in vivo", "outline": "(§3)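 Neutropenic mice (cyclophosphamide ip 150 and 100 mg/kg, 4 and 1 days before inoculation) with uranyl nitrate 5 mg/kg ip 3 days before, for renal impairment. Thigh infection with ATCC 27853 at 10⁶ CFU/ml, 0.1 ml per thigh. Single sc doses 2 h later. Intracardiac blood from 6–12 mice per time point, eight time points over 4 h. Serum assayed by HPLC (linear 0.5–40 μg/ml). One-compartment first-order fit.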"}, "[33]": {"assay": "Elimination rate constant in Pseudomonas aeruginosa ATCC 27853 infected neutropenic ICR mouse at 50 mg/kg, sc administered as single dose 2 hrs postinfection", "type": "ADME, organism-based", "parameters": "dose 50 mg/kg, route subcutaneous", "details": "in vivo", "outline": "as §3"}, "[34]": {"assay": "Half-life in Pseudomonas aeruginosa ATCC 27853 infected neutropenic ICR mouse at 50 mg/kg, sc administered as single dose 2 hrs postinfection", "type": "ADME, organism-based", "parameters": "dose 50 mg/kg, route subcutaneous", "details": "in vivo", "outline": "as §3"}, "[35]": {"assay": "Half-life in Pseudomonas aeruginosa ATCC 27853 infected neutropenic ICR mouse at 150 mg/kg, sc administered as single dose 2 hrs postinfection", "type": "ADME, organism-based", "parameters": "dose 150 mg/kg, route subcutaneous", "details": "in vivo", "outline": "as §3"}, "[36]": {"assay": "Clearance in Pseudomonas aeruginosa ATCC 27853 infected neutropenic ICR mouse at 10 mg/kg, sc administered as single dose 2 hrs postinfection", "type": "ADME, organism-based", "parameters": "dose 10 mg/kg, route subcutaneous", "details": "in vivo", "outline": "as §3"}, "[37]": {"assay": "Cmax in healthy human at 500 mg administered as 1 hr infusion", "type": "ADME, organism-based", "parameters": "dose 500 mg", "details": "in vivo, iv"}, "[38]": {"assay": "AUC in Pseudomonas aeruginosa ATCC 27853 infected neutropenic ICR mouse at 500 mg administered as 4 hr infusion", "type": "ADME, organism-based", "details": "plasma, iv"}, "Pseudomonas aeruginosa [39]": {"test_system": "Pseudomonas aeruginosa", "assay": "Antibacterial activity against Pseudomonas aeruginosa isolate 944 at 4 ug/ml after 24 hrs", "type": "functional, organism-based"}, "Pseudomonas aeruginosa [40]": {"test_system": "Pseudomonas aeruginosa", "assay": "Antibacterial activity against Pseudomonas aeruginosa isolate 1050 by fractionation study", "type": "functional"}}, "note": "The source made the active and inactive calls. The rule behind the calls is not given here."}
{"molecule": "C[C@@H](O)[C@H]1C(=O)N2C(C(=O)O)=C(S[C@@H]3CN[C@H](CNS(N)(=O)=O)C3)[C@H](C)[C@H]12", "note": "[DORIPENEM]", "values": [{"measurement": "MIC", "setting": "Pseudomonas aeruginosa [1]", "result": 0.125, "unit": "µg/mL"}, {"measurement": "MIC", "setting": "Pseudomonas aeruginosa [2]", "result": 0.5, "unit": "µg/mL"}, {"measurement": "MIC", "setting": "Pseudomonas aeruginosa [3]", "result": 4, "unit": "µg/mL"}, {"measurement": "fT>MIC", "setting": "[4]", "result": 100, "unit": "%"}, {"measurement": "fT>MIC", "setting": "[5]", "result": 55, "unit": "%"}, {"measurement": "fT>MIC", "setting": "[6]", "result": 7.5, "unit": "%"}, {"measurement": "fT>MIC", "setting": "[7]", "result": 7.5, "unit": "%"}, {"measurement": "fT>MIC", "setting": "[8]", "result": 100, "unit": "%"}, {"measurement": "fT>MIC", "setting": "[9]", "result": 100, "unit": "%"}, {"measurement": "fT>MIC", "setting": "[10]", "result": 100, "unit": "%"}, {"measurement": "fT>MIC", "setting": "[11]", "result": 80, "unit": "%"}, {"measurement": "fT>MIC", "setting": "[12]", "result": 80, "unit": "%"}, {"measurement": "fT>MIC", "setting": "[13]", "result": 80, "unit": "%"}, {"measurement": "fT>MIC", "setting": "[14]", "result": 65, "unit": "%"}, {"measurement": "fT>MIC", "setting": "[15]", "result": 0, "unit": "%"}, {"measurement": "fT>MIC", "setting": "[16]", "result": 0, "unit": "%"}, {"measurement": "fT>MIC", "setting": "[17]", "result": 0, "unit": "%"}, {"measurement": "fT>MIC", "setting": "[18]", "result": 55, "unit": "%"}, {"measurement": "fT>MIC", "setting": "[19]", "result": 55, "unit": "%"}, {"measurement": "fT>MIC", "setting": "[20]", "result": 42.5, "unit": "%"}, {"measurement": "fT>MIC", "setting": "[21]", "result": 30, "unit": "%"}, {"measurement": "fT>MIC", "setting": "[22]", "result": 100, "unit": "%"}, {"measurement": "fT>MIC", "setting": "[23]", "result": 100, "unit": "%"}, {"measurement": "fT>MIC", "setting": "[24]", "result": 100, "unit": "%"}, {"measurement": "fT>MIC", "setting": "[25]", "result": 95, "unit": "%"}, {"measurement": "fT>MIC", "setting": "[26]", "result": 82.5, "unit": "%"}, {"measurement": "fT>MIC", "setting": "[27]", "result": 70, "unit": "%"}, {"measurement": "fT>MIC", "setting": "[28]", "result": 52.5, "unit": "%"}, {"measurement": "fT>MIC", "setting": "[29]", "result": 52.5, "unit": "%"}, {"measurement": "fT>MIC", "setting": "[30]", "result": 0, "unit": "%"}, {"measurement": "fT>MIC", "setting": "[31]", "result": 0, "unit": "%"}, {"measurement": "Tmax", "setting": "[32]", "result": 13.2, "unit": "min"}, {"measurement": "k el at 2 h", "setting": "[33]", "result": 0.000567, "unit": "s⁻¹"}, {"measurement": "half-life", "setting": "[34]", "result": 20.4, "unit": "min"}, {"measurement": "half-life", "setting": "[35]", "result": 26.4, "unit": "min"}, {"measurement": "CL/F", "setting": "[36]", "result": 11.2, "unit": "mL/min/kg"}, {"measurement": "Cmax", "setting": "[37]", "result": 21800, "unit": "ng/mL"}, {"measurement": "AUC at 4 h", "setting": "[38]", "result": 34400, "unit": "ng·h/mL"}, {"measurement": "Activity", "setting": "Pseudomonas aeruginosa [39]", "result": "inactive"}, {"measurement": "MIC", "setting": "Pseudomonas aeruginosa [40]", "result": 4, "unit": "µg/mL"}]}
